Experimental data from ChEMBL document CHEMBL3102840, “Synthesis and anti-proliferative activity of aromatic substituted 5-((1-benzyl-1H-indol-3-yl)methylene)-1,3-dimethylpyrimidine-2,4,6(1H,3H,5H)-trione analogs against human tumor cell lines” (2014).

How the values were obtained:
Assay type in all cases: functional
[1] = tested on: SK-OV-3; assay: Cytotoxicity against human SKOV3 cells after 48 hrs by SRB assay; settings: SK-OV-3, 48 h
Outline: (§1)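 Five-dose run from the sixty-line panel, at 10−4, 10−5, 10−6, 10−7 and 10−8 M. SRB-stain OD is read just before compound addition, after 48 hrs of exposure, and in vehicle controls, giving percentage growth; negative growth indicates cytotoxicity. GI50 is the concentration giving 50% reduction in net protein increase versus control cells. LC50 is the concentration lethal to 50% of cells.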

[2] = tested on: MDA-MB-468; assay: Cytotoxicity against human MDA-MB-468 cells assessed as growth inhibition at 10 uM after 48 hrs by SRB assay; settings: MDA-MB-468, 48 h, read-out: GI
Outline: (§2)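 Single-dose screen at 10µM across the sixty-cell-line panel. Percentage growth is derived from SRB-stain OD taken just before compound exposure, after 48 hrs exposure, and in vehicle-treated controls. Negative values indicate cytotoxicity.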

[3] = Cytotoxicity against human OVCAR5 cells assessed as growth inhibition at 10 uM after 48 hrs by SRB assay; settings: OVCAR-5, 48 h, read-out: GI; outline: as §2
[4] = tested on: OVCAR-8; assay: Cytotoxicity against human OVCAR8 cells after 48 hrs by SRB assay; settings: OVCAR-8, 48 h; for CC50: read-out: LC50 (the source's name); outline: as §1
[5] = tested on: SK-MEL-2; assay: Cytotoxicity against human SK-MEL-2 cells after 48 hrs by SRB assay; settings: SK-MEL-2, 48 h; outline: as §1
[6] = tested on: SN12C; assay: Cytotoxicity against human SN12C cells after 48 hrs by SRB assay; settings: for CC50: read-out: LC50 (the source's name); outline: as §1
[7] = tested on: TK-10; assay: Cytotoxicity against human TK10 cells after 48 hrs by SRB assay; settings: TK-10, 48 h; for CC50: read-out: LC50 (the source's name); outline: as §1
[8] = tested on: 786-0; assay: Cytotoxicity against human 786-0 cells after 48 hrs by SRB assay; settings: 786-0, 48 h; outline: as §1
[9] = tested on: UACC-62; assay: Cytotoxicity against human UACC62 cells after 48 hrs by SRB assay; settings: UACC-62, 48 h; outline: as §1
[10] = tested on: SW-620; assay: Cytotoxicity against human SW620 cells after 48 hrs by SRB assay; settings: SW-620, 48 h; for CC50: read-out: LC50 (the source's name); outline: as §1
[11] = tested on: NCI-H226; assay: Cytotoxicity against human NCI-H226 cells assessed as growth inhibition at 10 uM after 48 hrs by SRB assay; settings: NCI-H226, 48 h, read-out: GI; outline: as §2
[12] = tested on: TK-10; assay: Cytotoxicity against human TK10 cells assessed as growth inhibition at 10 uM after 48 hrs by SRB assay; settings: TK-10, 48 h, read-out: GI; outline: as §2
[13] = tested on: RXF 393; assay: Cytotoxicity against human RXF393 cells after 48 hrs by SRB assay; settings: RXF 393, 48 h; outline: as §1
[14] = tested on: SR; assay: Cytotoxicity against human SR cells after 48 hrs by SRB assay; outline: as §1
[15] = tested on: MDA-MB-231; assay: Cytotoxicity against human MDA-MB-231 cells after 48 hrs by SRB assay; settings: MDA-MB-231, 48 h; for CC50: read-out: LC50 (the source's name); outline: as §1
[16] = tested on: A498; assay: Cytotoxicity against human A498 cells assessed as growth inhibition at 10 uM after 48 hrs by SRB assay; settings: A498, 48 h, read-out: GI; outline: as §2
[17] = tested on: NCI-H460; assay: Cytotoxicity against human NCI-H460 cells after 48 hrs by SRB assay; settings: NCI-H460, 48 h; for CC50: read-out: LC50 (the source's name); outline: as §1
[18] = tested on: MDA-MB-435; assay: Cytotoxicity against human MDA-MB-435 cells after 48 hrs by SRB assay; settings: MDA-MB-435, 48 h; outline: as §1
[19] = Cytotoxicity against human UACC257 cells after 48 hrs by SRB assay; settings: UACC-257, 48 h; for CC50: read-out: LC50 (the source's name); outline: as §1
[20] = tested on: COLO 205; assay: Cytotoxicity against human COLO205 cells after 48 hrs by SRB assay; settings: COLO 205, 48 h; for CC50: read-out: LC50 (the source's name); outline: as §1
[21] = tested on: MCF7; assay: Cytotoxicity against human MCF7 cells after 48 hrs by SRB assay; settings: MCF7, 48 h; outline: as §1
[22] = tested on: SK-MEL-5; assay: Cytotoxicity against human SK-MEL-5 cells after 48 hrs by SRB assay; settings: SK-MEL-5, 48 h; outline: as §1
[23] = tested on: NCI-H23; assay: Cytotoxicity against human NCI-H23 cells after 48 hrs by SRB assay; settings: NCI-H23, 48 h; outline: as §1
[24] = tested on: NCI-H226; assay: Cytotoxicity against human NCI-H226 cells after 48 hrs by SRB assay; settings: NCI-H226, 48 h; for CC50: read-out: LC50 (the source's name); outline: as §1
[25] = tested on: K562; assay: Cytotoxicity against human K562 cells after 48 hrs by SRB assay; settings: K562, 48 h; for CC50: read-out: LC50 (the source's name); outline: as §1
[26] = Cytotoxicity against human OVCAR5 cells after 48 hrs by SRB assay; settings: OVCAR-5, 48 h; for CC50: read-out: LC50 (the source's name); outline: as §1
[27] = tested on: HOP-62; assay: Cytotoxicity against human HOP62 cells after 48 hrs by SRB assay; settings: HOP-62, 48 h; for CC50: read-out: LC50 (the source's name); outline: as §1
[28] = tested on: LOX IMVI; assay: Cytotoxicity against human LOXIMVI cells after 48 hrs by SRB assay; settings: for CC50: read-out: LC50 (the source's name); outline: as §1
[29] = Cytotoxicity against human NCI-ADR-RES cells after 48 hrs by SRB assay; settings: for CC50: read-out: LC50 (the source's name); outline: as §1
[30] = tested on: HCT-116; assay: Cytotoxicity against human HCT116 cells after 48 hrs by SRB assay; settings: HCT-116, 48 h; outline: as §1
[31] = tested on: T47D; assay: Cytotoxicity against human T47D cells after 48 hrs by SRB assay; outline: as §1
[32] = tested on: SF-295; assay: Cytotoxicity against human SF295 cells after 48 hrs by SRB assay; settings: SF-295, 48 h; outline: as §1
[33] = tested on: SNB-19; assay: Cytotoxicity against human SNB19 cells after 48 hrs by SRB assay; settings: SNB-19, 48 h; outline: as §1
[34] = tested on: MDA-MB-468; assay: Cytotoxicity against human MDA-MB-468 cells after 48 hrs by SRB assay; settings: MDA-MB-468, 48 h; outline: as §1
[35] = tested on: A498; assay: Cytotoxicity against human A498 cells after 48 hrs by SRB assay; settings: A498, 48 h; outline: as §1
[36] = tested on: BT-549; assay: Cytotoxicity against human BT549 cells after 48 hrs by SRB assay; settings: BT-549, 48 h; for CC50: read-out: LC50 (the source's name); outline: as §1
[37] = tested on: IGROV-1; assay: Cytotoxicity against human IGROV1 cells after 48 hrs by SRB assay; settings: IGROV-1, 48 h; for CC50: read-out: LC50 (the source's name); outline: as §1

COc1ccc(Cn2cc(C=C3C(=O)N(C)C(=O)N(C)C3=O)c3ccccc32)cc1
GI50 [1]: 5.03 µM | LC50 [1]: > 100 µM | inhibition of growth at 10 µM [2]: -65% | inhibition of growth at 10 µM [3]: -38% | GI50 [4]: 13.4 µM | CC50 [4]: 88.6 µM | GI50 [5]: 2.78 µM | GI50 [6]: 12.5 µM | CC50 [6]: > 100 µM | GI50 [7]: 0.1 µM | CC50 [7]: 72.5 µM | GI50 [8]: 11.2 µM | LC50 [8]: > 100 µM | GI50 [9]: 0.9 µM | LC50 [9]: 68 µM | GI50 [10]: 6.89 µM | CC50 [10]: > 100 µM | inhibition of growth at 10 µM [11]: -55% | inhibition of growth at 10 µM [12]: -12% | GI50 [13]: 14.8 µM | LC50 (lethal concentration, 50%) [13]: > 100 µM | GI50 [14]: 5.43 µM | LC50 (lethal concentration, 50%) [14]: > 100 µM | GI50 [15]: 5.86 µM | CC50 [15]: > 100 µM | inhibition of growth at 10 µM [16]: -92% | GI50 [17]: 0.81 µM | CC50 [17]: 82.8 µM | GI50 [18]: 3.29 µM | LC50 [18]: > 100 µM | GI50 [19]: 1.54 µM | CC50 [19]: 38.2 µM | GI50 [20]: 0.63 µM | CC50 [20]: 45.3 µM | GI50 [21]: 5.26 µM | LC50 [21]: > 100 µM | GI50 [22]: 5.08 µM | LC50 [22]: 64.4 µM | GI50 [23]: 4.67 µM | LC50 [23]: > 100 µM | GI50 [24]: 1.44 µM | CC50 [24]: 53.9 µM | GI50 [25]: 2.18 µM | CC50 [25]: > 100 µM | GI50 [26]: 0.02 µM | CC50 [26]: > 100 µM | GI50 [27]: 6.22 µM | CC50 [27]: > 100 µM | GI50 [28]: 5.45 µM | CC50 [28]: > 100 µM | GI50 [29]: 3.59 µM | CC50 [29]: > 100 µM | GI50 [30]: 5.01 µM | LC50 [30]: > 100 µM | GI50 [31]: 3.53 µM | LC50 [31]: > 100 µM | GI50 [32]: 1.54 µM | LC50 [32]: > 100 µM | GI50 [33]: 15.8 µM | LC50 [33]: > 100 µM | GI50 [34]: 0.04 µM | LC50 [34]: 0.76 µM | GI50 [35]: 0.06 µM | LC50 [35]: 5.27 µM | GI50 [36]: 4.94 µM | CC50 [36]: > 100 µM | GI50 [37]: 1.93 µM | CC50 [37]: > 100 µM

CN1C(=O)C(=Cc2cn(Cc3ccc(F)cc3)c3ccc(Cl)cc23)C(=O)N(C)C1=O
inhibition of growth at 10 µM [2]: -70% | inhibition of growth at 10 µM [3]: -19% | inhibition of growth at 10 µM [11]: -79% | inhibition of growth at 10 µM [12]: 19% | inhibition of growth at 10 µM [16]: -95%

CN1C(=O)C(=Cc2cn(Cc3ccc(Cl)cc3)c3ccccc23)C(=O)N(C)C1=O
GI50 [1]: 6.08 µM | LC50 [1]: > 100 µM | inhibition of growth at 10 µM [2]: -71% | inhibition of growth at 10 µM [3]: -23% | GI50 [4]: 21.3 µM | CC50 [4]: > 100 µM | GI50 [5]: 2.84 µM | GI50 [6]: 92.1 µM | CC50 [6]: > 100 µM | GI50 [7]: 0.18 µM | CC50 [7]: 50.4 µM | GI50 [8]: 6.9 µM | LC50 [8]: > 100 µM | GI50 [9]: 2.06 µM | LC50 [9]: > 100 µM | GI50 [10]: > 100 µM | CC50 [10]: > 100 µM | inhibition of growth at 10 µM [11]: -82% | inhibition of growth at 10 µM [12]: -26% | GI50 [13]: 12.5 µM | LC50 (lethal concentration, 50%) [13]: > 100 µM | GI50 [14]: 70.3 µM | LC50 (lethal concentration, 50%) [14]: > 100 µM | GI50 [15]: 12.2 µM | CC50 [15]: > 100 µM | inhibition of growth at 10 µM [16]: -94% | GI50 [17]: 0.4 µM | CC50 [17]: > 100 µM | GI50 [18]: > 100 µM | LC50 [18]: > 100 µM | GI50 [19]: 2.01 µM | CC50 [19]: > 100 µM | GI50 [20]: 2.78 µM | CC50 [20]: 29.5 µM | GI50 [21]: > 100 µM | LC50 [21]: > 100 µM | GI50 [22]: > 100 µM | LC50 [22]: > 100 µM | GI50 [23]: 10.2 µM | LC50 [23]: > 100 µM | GI50 [24]: 1.26 µM | CC50 [24]: > 100 µM | CC50 [25]: > 100 µM | GI50 [26]: 0.16 µM | CC50 [26]: > 100 µM | GI50 [27]: 10.7 µM | CC50 [27]: > 100 µM | GI50 [28]: 17.3 µM | CC50 [28]: > 100 µM | GI50 [29]: 16.3 µM | CC50 [29]: > 100 µM | GI50 [30]: 4.47 µM | LC50 [30]: > 100 µM | GI50 [31]: 3.53 µM | LC50 [31]: > 100 µM | GI50 [32]: 1.21 µM | LC50 [32]: > 100 µM | GI50 [33]: 18.3 µM | LC50 [33]: > 100 µM | GI50 [34]: 0.06 µM | LC50 [34]: 0.7 µM | GI50 [35]: 0.04 µM | LC50 [35]: 0.64 µM | GI50 [36]: 12.5 µM | CC50 [36]: > 100 µM | GI50 [37]: 2.88 µM | CC50 [37]: > 100 µM
